From ChEMBL document CHEMBL1129475, “Water soluble inhibitors of topoisomerase I: quaternary salt derivatives of camptothecin” (J Med Chem, 1996)
In brackets after ≈: the same amount, converted by molar mass.

Experiments:
[1] = MDR ratio is defined as the quotient of SKVLB IC50/SKOV3 IC50; assay type: functional
Outline: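 Ratio of SKVLB IC50 to SKOV3 IC50, each from the 96 h MTT cytotoxicity assay with a four-parameter logistic fit.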

[2] = Solubility was measured in D2O using 1H NMR integration of the C-20 ethyl group against internal standard 1,4-dioxane; assay type: physicochemical
Outline: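 Compound equilibrated ≥30 min in D2O containing 1,4-dioxane (0.015 M standardized solution) as internal standard, then filtered. 300-MHz ¹H spectrum; the C-18 methyl triplet at 0.8–0.9 ppm was integrated against the dioxane signal at 3.75 ppm.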

Mus musculus [3] = test: Mean body weight loss for animals in all experimental conditions at dose 8 mg/Kg in HT-29 human colon xenograft infected mice; assay type: functional
Outline: (§1)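 Female nu/nu mice (18-24 g) carrying subcutaneous HT-29 flank tumors; N=6 per group. Compound given s.c. twice weekly for 5 weeks over a dose range including the highest dose found in naive mice. Caliper tumor volume = length×width²/2. T/B = tumor volume at end of treatment over initial volume. Body weight monitored; mean weight loss per group.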

HT-29 = test: Human tumor cell cytotoxicity assay was performed using MTT (HT-29 cell line ); assay type: functional, cell-based
Mus musculus [4] = test: Mean body weight loss for animals in all experimental conditions at dose 12 mg/Kg in HT-29 human colon xenograft infected mice; assay type: functional; outline: as §1
Mus musculus [5] = test: Compound was tested for number of deaths of the animals at a dose of 12 mg/Kg in mice; assay type: ADME, organism-based; conditions: in vivo; outline: as §1
Mus musculus [6] = organism: Mus musculus; test: Maximally tolerated dose that caused <=30% body weight loss in mice; assay type: functional
Outline: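 Highest single s.c. bolus dose in tumor-free nude mice causing ≤30% body weight loss.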

Mus musculus [7] = test: Efficacy against HT-29 human colon xenograft infected mice expressed as tumor growth ratio at dose 12 mg/Kg; assay type: functional; outline: as §1
Mus musculus [8] = test: Mean body weight loss for animals in all experimental conditions at dose 14 mg/Kg in HT-29 human colon xenograft infected mice; assay type: functional; outline: as §1
SK-VLB = test: Human tumor cell cytotoxicity assay was performed using MTT (SKVLB cell line ); assay type: functional, cell-based
Mus musculus [9] = test: Delay in tumor growth in drug treated animals compared to controls at a dose of 80(mg/kg); assay type: functional
Outline: (§2)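 Tumor growth delay in nude mice with HT-29 xenografts, N=6. The dose from a single s.c. bolus in tumor-free mice was split into three s.c. portions given over one day. T/C = difference in days for tumors to reach 500% of initial volume, treated versus control.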

Mus musculus [10] = test: Compound was tested for number of deaths of the animals at a dose of 8 mg/Kg in mice; assay type: ADME, organism-based; conditions: in vivo; outline: as §1
Mus musculus [11] = test: Compound was tested for number of deaths of the animals at a dose of 14 mg/Kg in mice; assay type: ADME, organism-based; conditions: in vivo; outline: as §1
Mus musculus [12] = test: Efficacy against HT-29 human colon xenograft infected mice expressed as tumor growth ratio at dose 14 mg/Kg; assay type: functional; outline: as §1
Mus musculus [13] = test: Efficacy against HT-29 human colon xenograft infected mice expressed as tumor growth ratio at dose 8 mg/Kg; assay type: functional; outline: as §1
SK-OV-3 = test: Human tumor cell cytotoxicity assay was performed using MTT (SK-OV3 cell line ); assay type: functional, cell-based
Mus musculus [14] = test: Delay in tumor growth in drug treated animals compared to controls at a dose of 100(mg/kg); assay type: functional; outline: as §2
Mus musculus [15] = test: Delay in tumor growth in drug treated animals compared to controls at a dose of 48(mg/kg); assay type: functional; outline: as §2
Mus musculus [16] = test: Compound was tested for number of deaths of the animals at a dose of 11 mg/Kg in mice; assay type: ADME, organism-based; conditions: in vivo; outline: as §1
Mus musculus [17] = test: Efficacy against HT-29 human colon xenograft infected mice expressed as tumor growth ratio at dose 9.5 mg/Kg; assay type: functional; outline: as §1
Mus musculus [18] = test: Efficacy against HT-29 human colon xenograft infected mice expressed as tumor growth ratio at dose 10.5 mg/Kg; assay type: functional; outline: as §1
Mus musculus [19] = test: Mean body weight loss for animals in all experimental conditions at dose 9.5 mg/Kg in HT-29 human colon xenograft infected mice; assay type: functional; outline: as §1
Mus musculus [20] = test: Mean body weight loss for animals in all experimental conditions at dose 11 mg/Kg in HT-29 human colon xenograft infected mice; assay type: functional; outline: as §1
Mus musculus [21] = test: Compound was tested for number of deaths of the animals at a dose of 9.5 mg/Kg in mice; assay type: ADME, organism-based; conditions: in vivo; outline: as §1
Mus musculus [22] = test: Efficacy against HT-29 human colon xenograft infected mice expressed as tumor growth ratio at dose 11 mg/Kg; assay type: functional
Outline: (§3)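 Female nu/nu mice (18-24 g) bearing subcutaneous HT-29 flank tumours, N=6 per group. Dosed subcutaneously twice weekly for 5 weeks over a dose range that included the highest dose, which was set in naive mice. Caliper volume = length×width²/2. T/B = group mean tumour volume at end of treatment divided by initial mean volume.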

Mus musculus [23] = test: Mean body weight loss for animals in all experimental conditions at dose 10.5 mg/Kg in HT-29 human colon xenograft infected mice; assay type: functional; outline: as §1
Mus musculus [24] = test: Compound was tested for number of deaths of the animals at a dose of 10.5 mg/Kg in mice; assay type: ADME, organism-based; conditions: in vivo; outline: as §1
Mus musculus [25] = test: Compound was tested for number of deaths of the animals at a dose of 7 mg/Kg in mice; assay type: ADME, organism-based; conditions: in vivo; outline: as §1
Mus musculus [26] = test: Efficacy against HT-29 human colon xenograft infected mice expressed as tumor growth ratio at dose 7 mg/Kg; assay type: functional; outline: as §3
Mus musculus [27] = test: Mean body weight loss for animals in all experimental conditions at dose 9 mg/Kg in HT-29 human colon xenograft infected mice; assay type: functional
Outline: (§4)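 HT-29 subcutaneous xenografts in female nu/nu mice, N=6 per group. Subcutaneous dosing twice weekly for 5 weeks. Body weight was monitored and reported as mean percent loss per group. A loss of 30% or more was considered lethal.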

Mus musculus [28] = test: Efficacy against HT-29 human colon xenograft infected mice expressed as tumor growth ratio at dose 5 mg/Kg; assay type: functional; outline: as §3
Mus musculus [29] = test: Mean body weight loss for animals in all experimental conditions at dose 7 mg/Kg in HT-29 human colon xenograft infected mice; assay type: functional; outline: as §4
Mus musculus [30] = test: Mean body weight loss for animals in all experimental conditions at dose 5 mg/Kg in HT-29 human colon xenograft infected mice; assay type: functional; outline: as §4
Mus musculus [31] = test: Compound was tested for number of deaths of the animals at a dose of 9 mg/Kg in mice; assay type: ADME, organism-based; conditions: in vivo; outline: as §1
Mus musculus [32] = test: Efficacy against HT-29 human colon xenograft infected mice expressed as tumor growth ratio at dose 9 mg/Kg; assay type: functional; outline: as §3
Mus musculus [33] = test: Delay in tumor growth in drug treated animals compared to controls at a dose of 54(mg/kg); assay type: functional
Mus musculus [34] = test: Compound was tested for number of deaths of the animals at a dose of 5 mg/Kg in mice; assay type: ADME, organism-based; conditions: in vivo; outline: as §1

SMILES: COc1cccc2c1C(=O)c1c(O)c3c(c(O)c1C2=O)C[C@@](O)(C(=O)CO)C[C@@H]3O[C@H]1C[C@H](N)[C@H](O)[C@H](C)O1 [DOXORUBICIN]
- Ratio [1]: 160
- solubility [2]: > 2 mg/mL

SMILES: CC[C@@]1(O)C(=O)OCc2c1cc1n(c2=O)Cc2c-1nc1cc3c(cc1c2C[n+]1ccncc1)OCCO3
- Ratio [1]: 80
- BW loss (Mus musculus [3]): 21%
- IC50 (HT-29): 0.016 µM
- BW loss (Mus musculus [4]): 27%
- Deaths (Mus musculus [5]): 0
- MTD (Mus musculus [6]): 100 mg/kg
- Efficacy (Mus musculus [7]): 0.7
- BW loss (Mus musculus [8]): 13%
- IC50 (SK-VLB): 0.87 µM
- T/C (Mus musculus [9]): 14 days
- Deaths (Mus musculus [10]): 0
- Deaths (Mus musculus [11]): 0
- solubility [2]: 1.4 mg/mL
- Efficacy (Mus musculus [12]): 0.32
- Efficacy (Mus musculus [13]): 2.1
- IC50 (SK-OV-3): 0.011 µM

SMILES: CC[C@@]1(O)C(=O)OCc2c1cc1n(c2=O)Cc2c-1nc1cc3c(cc1c2Cn1ccnc1)OCO3
- solubility [2]: < 0.5 mg/mL

SMILES: CC[C@@]1(O)C(=O)OCc2c1cc1n(c2=O)Cc2c-1nc1cc3c(cc1c2C[n+]1cccc(CO)c1)OCO3
- Ratio [1]: 2
- IC50 (HT-29): 0.013 µM
- T/C (Mus musculus [14]): 9 days
- MTD (Mus musculus [6]): >100 mg/kg
- IC50 (SK-VLB): 0.023 µM
- solubility [2]: > 4.4 mg/mL
- IC50 (SK-OV-3): 0.011 µM

SMILES: CC[C@@]1(O)C(=O)OCc2c1cc1n(c2=O)Cc2c-1nc1cc3c(cc1c2C[n+]1cccc(CO)c1)OCCO3
- solubility [2]: 1.2 mg/mL

SMILES: CC[C@@]1(O)C(=O)OCc2c1cc1n(c2=O)Cc2c-1nc1cc3c(cc1c2C[n+]1ccccc1)OCCO3
- Ratio [1]: 1
- IC50 (HT-29): 0.084 µM
- IC50 (SK-VLB): 0.084 µM
- solubility [2]: 1.8 mg/mL
- IC50 (SK-OV-3): 0.085 µM

SMILES: CC[C@@]1(O)C(=O)OCc2c1cc1n(c2=O)Cc2c-1nc1cc3c(cc1c2C[n+]1ccncc1)OCO3
- Ratio [1]: 4
- IC50 (HT-29): 0.046 µM
- MTD (Mus musculus [6]): 80 mg/kg
- IC50 (SK-VLB): 0.023 µM
- solubility [2]: 1.4 mg/mL
- T/C (Mus musculus [15]): 11 days
- IC50 (SK-OV-3): 0.006 µM

SMILES: CC[C@@]1(O)C(=O)OCc2c1cc1n(c2=O)Cc2c-1nc1cc3c(cc1c2C[n+]1ccccn1)OCO3
- Ratio [1]: 2
- IC50 (SK-VLB): 0.13 µM
- solubility [2]: > 3.1 mg/mL
- IC50 (SK-OV-3): 0.083 µM

SMILES: CC[C@@]1(O)C(=O)OCc2c1cc1n(c2=O)Cc2c-1nc1cc3c(cc1c2C[n+]1ccccc1)OCO3
- Ratio [1]: 1
- IC50 (HT-29): 0.07 µM
- T/C (Mus musculus [14]): 4 days
- MTD (Mus musculus [6]): >100 mg/kg
- IC50 (SK-VLB): 0.072 µM
- solubility [2]: > 4.5 mg/mL
- IC50 (SK-OV-3): 0.074 µM

SMILES: CC[C@@]1(O)C(=O)OCc2c1cc1n(c2=O)Cc2c-1nc1cc3c(cc1c2C[n+]1ccc(CO)cc1)OCCO3
- solubility [2]: 1.1 mg/mL

SMILES: CC[C@@]1(O)C(=O)OCc2c1cc1n(c2=O)Cc2c-1nc1cc3c(cc1c2Cn1cc[n+](C)c1)OCCO3
- solubility [2]: 1.3 mg/mL

SMILES: CC[C@@]1(O)C(=O)OCc2c1cc1n(c2=O)Cc2c-1nc1cc3c(cc1c2Cn1cc[n+](C)c1)OCO3
- Deaths (Mus musculus [16]): 0
- Ratio [1]: 9
- Efficacy (Mus musculus [17]): 6.74
- Efficacy (Mus musculus [18]): 3.84
- IC50 (HT-29): 0.075 µM
- BW loss (Mus musculus [19]): 4%
- T/C (Mus musculus [14]): 14 days
- BW loss (Mus musculus [20]): 16%
- MTD (Mus musculus [6]): 100 mg/kg
- Deaths (Mus musculus [21]): 0
- IC50 (SK-VLB): 1 µM
- Efficacy (Mus musculus [22]): 2.85
- BW loss (Mus musculus [23]): 12%
- solubility [2]: > 3.5 mg/mL
- Deaths (Mus musculus [24]): 0
- IC50 (SK-OV-3): 0.11 µM

SMILES: CC[C@@]1(O)C(=O)OCc2c1cc1n(c2=O)Cc2cc3c(CN(C)C)c(O)ccc3nc2-1 [TOPOTECAN]
- Deaths (Mus musculus [16]): 0
- Deaths (Mus musculus [25]): 0
- Efficacy (Mus musculus [26]): 7
- BW loss (Mus musculus [27]): 17%
- Efficacy (Mus musculus [28]): 8.6
- BW loss (Mus musculus [29]): 11%
- BW loss (Mus musculus [20]): 23%
- MTD (Mus musculus [6]): 54 mg/kg
- BW loss (Mus musculus [30]): 15%
- Deaths (Mus musculus [31]): 2
- Efficacy (Mus musculus [32]): 4.3
- Efficacy (Mus musculus [22]): 2.9
- solubility [2]: 2.1 mg/mL (≈ 4.98 mM)
- T/C (Mus musculus [33]): 10 days
- Deaths (Mus musculus [34]): 0

SMILES: CC[C@@]1(O)C(=O)OCc2c1cc1n(c2=O)Cc2c-1nc1cc3c(cc1c2C[n+]1ccccn1)OCCO3
- Ratio [1]: 1
- IC50 (SK-VLB): 0.094 µM
- solubility [2]: 0.91 mg/mL
- IC50 (SK-OV-3): 0.069 µM

SMILES: CC[C@@]1(O)C(=O)OCc2c1cc1n(c2=O)Cc2c-1nc1cc3c(cc1c2Cn1ccnc1)OCCO3
- solubility [2]: < 0.5 mg/mL
